In ChEMBL document CHEMBL3525900, “Pharmacokinetics, distribution, and metabolism of [14C]sunitinib in rats, monkeys, and humans” (Drug Metab Dispos, 2012):

What was measured:
[1] = test system: Heart; test: Drug concentration in female albino rat heart assessed as radioactivity per gram of tissue at 20 mg/kg administered as single dose via gastric gavage measured after 6 hrs by autoradiographic analysis; assay type: ADME, organism-based; parameters: dose 20 mg/kg, dosed compound name [14C]Sunitinib; conditions: in vivo, po
In short: (§1)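 Sprague Dawley albino rats, ca 7-8 weeks old, dosed once by gastric gavage with [14C]sunitinib L-malate (15 mg freebase/kg, 100 µCi/kg). One male and one female killed by CO2 at 3, 6, 24, 72 and 168 h. Carcasses frozen in solid CO2/hexane, embedded and cut into 30 µm sagittal sections, then freeze-dried. Radioactivity quantified by whole-body autoradiography against standards by regression, background subtracted.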

[2] = Drug concentration in female albino rat preputial gland assessed as radioactivity per gram of tissue at 20 mg/kg administered as single dose via gastric gavage measured after 24 hrs by autoradiographic analysis; assay type: ADME, organism-based; parameters: dose 20 mg/kg, dosed compound name [14C]Sunitinib; conditions: in vivo, po; in short: as §1
[3] = test system: Pancreas; test: Drug concentration in male albino rat pancreas assessed as radioactivity per gram of tissue at 20 mg/kg administered as single dose via gastric gavage measured after 6 hrs by autoradiographic analysis; assay type: ADME, organism-based; parameters: dose 20 mg/kg, dosed compound name [14C]Sunitinib; conditions: in vivo, po
[4] = Drug concentration in female albino rat lachrymal gland assessed as radioactivity per gram of tissue at 20 mg/kg administered as single dose via gastric gavage measured after 24 hrs by autoradiographic analysis; assay type: ADME, organism-based; parameters: dose 20 mg/kg, dosed compound name [14C]Sunitinib; conditions: in vivo, po; in short: as §1
[5] = test system: Rattus norvegicus; test: Cmax as total radioactivity in male Sprague-Dawley rat plasma at 15 mg/kg, po administered as single dose by LC/MS/MS analysis; assay type: ADME, organism-based; parameters: dose 15 mg/kg, dosed compound name [14C]Sunitinib, route oral; conditions: in vivo
In short: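 Single dose of [14C]sunitinib L-malate as free base, 50 µCi/kg. IV dose was 5 mg/kg by tail vein in 5 females. Oral dose was 15 mg/kg by gavage in 3 females and 3 males. Total radioactivity was by scintillation counting. […] Cmax was read from raw data, t½ by log-linear regression, AUC by linear trapezoidal rule.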

[6] = Drug recovery in urine of male cynomolgus monkey at 6 mg/kg, po administered as single dose during 0 to 336 hrs by liquid scintillation counting; assay type: ADME, organism-based, Macaca fascicularis; parameters: dose 6 mg/kg, dosed compound name [14C]Sunitinib, route oral; conditions: in vivo
[7] = test system: Pancreas; test: Drug concentration in male albino rat pancreas assessed as radioactivity per gram of tissue at 20 mg/kg administered as single dose via gastric gavage measured after 24 hrs by autoradiographic analysis; assay type: ADME, organism-based; parameters: dose 20 mg/kg, dosed compound name [14C]Sunitinib; conditions: in vivo, po
[8] = test system: Large intestine; test: Drug concentration in female Lister Hooded pigmented rat large intestine assessed as radioactivity per gram of tissue at 20 mg/kg administered as single dose via gastric gavage measured after 24 hrs by autoradiographic analysis; assay type: ADME, organism-based; parameters: dose 20 mg/kg, dosed compound name [14C]Sunitinib; conditions: in vivo, po
In short: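 Lister Hooded (pigmented) rats, ca 7-8 weeks old, acclimated 7 days, given [14C]sunitinib L-malate by gastric gavage at 20 mg/kg (15 mg freebase/kg, 100 µCi/kg). One male and one female killed by CO2 at 24, 72, 168 and 336 h. Carcasses frozen in solid CO2/hexane and embedded in frozen cellulose. 30 µm sagittal cryosections were freeze-dried. Tissue radioactivity measured by quantitative whole-body autoradiography against calibration standards, with background subtracted.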

[9] = test system: Pancreas; test: Drug concentration in male albino rat pancreas assessed as radioactivity per gram of tissue at 20 mg/kg administered as single dose via gastric gavage measured after 3 hrs by autoradiographic analysis; assay type: ADME, organism-based; parameters: dose 20 mg/kg, dosed compound name [14C]Sunitinib; conditions: in vivo, po
[10] = test system: Thymus; test: Drug concentration in male Lister Hooded pigmented rat thymus assessed as radioactivity per gram of tissue at 20 mg/kg administered as single dose via gastric gavage measured after 168 hrs by autoradiographic analysis; assay type: ADME, organism-based; parameters: dose 20 mg/kg, dosed compound name [14C]Sunitinib; conditions: in vivo, po
[11] = test system: Thymus; test: Drug concentration in male albino rat thymus assessed as radioactivity per gram of tissue at 20 mg/kg administered as single dose via gastric gavage measured after 3 hrs by autoradiographic analysis; assay type: ADME, organism-based; parameters: dose 20 mg/kg, dosed compound name [14C]Sunitinib; conditions: in vivo, po
[12] = test system: Spleen; test: Drug concentration in male Lister Hooded pigmented rat spleen assessed as radioactivity per gram of tissue at 20 mg/kg administered as single dose via gastric gavage measured after 168 hrs by autoradiographic analysis; assay type: ADME, organism-based; parameters: dose 20 mg/kg, dosed compound name [14C]Sunitinib; conditions: in vivo, po
[13] = Drug concentration in male albino rat testis assessed as radioactivity per gram of tissue at 20 mg/kg administered as single dose via gastric gavage measured after 168 hrs by autoradiographic analysis; assay type: ADME, organism-based; parameters: dose 20 mg/kg, dosed compound name [14C]Sunitinib; conditions: in vivo, po
[14] = test system: Rattus norvegicus; test: Drug recovery in cage residue of female Sprague-Dawley rat at 5 mg/kg, iv administered as single dose during 0 to 72 hrs by liquid scintillation counting; assay type: ADME, organism-based; parameters: dose 5 mg/kg, dosed compound name [14C]Sunitinib, route intravenous; conditions: in vivo
[15] = Drug concentration in male albino rat bladder assessed as radioactivity per gram of tissue at 20 mg/kg administered as single dose via gastric gavage measured after 6 hrs by autoradiographic analysis; assay type: ADME, organism-based, Urinary bladder; parameters: dose 20 mg/kg, dosed compound name [14C]Sunitinib; conditions: in vivo, po
[16] = test system: Cynomolgus monkey; test: Tmax as total radioactivity in female cynomolgus monkey plasma at 6 mg/kg, po administered as single dose by LC/MS/MS analysis; assay type: ADME, organism-based, Macaca fascicularis; parameters: dose 6 mg/kg, dosed compound name [14C]Sunitinib, route oral; conditions: in vivo
[17] = Drug concentration in male albino rat bone marrow assessed as radioactivity per gram of tissue at 20 mg/kg administered as single dose via gastric gavage measured after 24 hrs by autoradiographic analysis; assay type: ADME, organism-based; parameters: dose 20 mg/kg, dosed compound name [14C]Sunitinib; conditions: in vivo, po

Radiolabel recovery [1]: 6.18 ugequiv
Radiolabel recovery [2]: 5.79 ugequiv
Radiolabel recovery [3]: 9.18 ugequiv
Radiolabel recovery [4]: 6.79 ugequiv
Cmax [5]: 5220 ngequiv/ml
Radiolabel recovery [6]: 4.8%
Radiolabel recovery [7]: 1.68 ugequiv
Radiolabel recovery [8]: 0.78 ugequiv
Radiolabel recovery [9]: 11.1 ugequiv
Radiolabel recovery [10]: 0.06 ugequiv
Radiolabel recovery [11]: 6.89 ugequiv
Radiolabel recovery [12]: 0.06 ugequiv
Radiolabel recovery [13]: 0.3 ugequiv
Radiolabel recovery [14]: 1.1%
Radiolabel recovery [15]: 2.56 ugequiv
Tmax [16]: 4 h
Radiolabel recovery [17]: 0.38 ugequiv
SMILES: CCN(CC)CCNC(=O)c1c(C)[nH]c(/[14CH]=C2\C(=O)Nc3ccc(F)cc32)c1C.O=C(O)C[C@H](O)C(=O)O
